How the values were obtained:
[1] = target: T1, Induced myeloid leukemia cell differentiation protein Mcl-1 (Homo sapiens, UniProt Q07820); test: Inhibition of Mcl1 (unknown origin) by TR-FRET assay
Target sequence in this assay (Q07820 whole entry): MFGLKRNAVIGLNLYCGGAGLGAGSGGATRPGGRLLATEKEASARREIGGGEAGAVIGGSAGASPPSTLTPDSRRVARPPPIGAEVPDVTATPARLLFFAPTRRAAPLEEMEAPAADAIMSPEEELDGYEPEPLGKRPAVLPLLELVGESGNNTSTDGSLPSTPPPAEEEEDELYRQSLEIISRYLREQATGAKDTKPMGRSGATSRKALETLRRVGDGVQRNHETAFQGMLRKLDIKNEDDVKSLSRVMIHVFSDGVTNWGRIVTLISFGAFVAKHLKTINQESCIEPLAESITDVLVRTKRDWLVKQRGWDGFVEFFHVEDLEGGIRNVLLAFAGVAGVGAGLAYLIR

[2] = Lipophilicity, logD of the compound at pH 7.4; type: physicochemical; conditions: buffer
Outline: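 Shake-flask partitioning to determine logD, with the aqueous phase at pH 7.4.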

[3] = target: T1, Induced myeloid leukemia cell differentiation protein Mcl-1; test: Binding affinity to Mcl-1 (unknown origin) by SPR assay
Target sequence in this assay (Q07820 whole entry, looked up): as the sequence (Q07820 whole entry) above

[4] = target: T2, B-cell lymphoma 6 protein (Homo sapiens, UniProt P41182); test: Inhibition of Bcl6 (unknown origin) by TR-FRET assay
[5] = target: T1, Induced myeloid leukemia cell differentiation protein Mcl-1
Target sequence in this assay (Q07820 whole entry): as above

[6] = target: T2, B-cell lymphoma 6 protein

Ki [1] [nM]	logD [2]	SMILES	other results
290	3.6	Cc1nn(C)c(C)c1-c1cccc2c(CCCOc3cccc4ccccc34)c(C(=O)O)[nH]c12	Kd [3]: 480 nM
300	–	CC1CCN[C@@H](Cc2ccc(Cl)cc2)CC(=O)N[C@H]2CCc3ccccc3N(CC(=O)N[C@H](Cc3ccc(Cl)c(Cl)c3)CC(=O)N1C)C2=O (stereo in doubt; 12)	–
–	2.4	N#Cc1cnn2c3cc(nc12)N1CC[C@@H](C1)OC/C=C/COc1cc(cc2c1NC(=O)CC2)N3	–
–	4	C[C@@H]1CCCCN(C)c2cc(n3ncc(C#N)c3n2)Nc2cc3c(c(c2)O1)N(C)C(=O)CC3	IC50 [4]: 25 nM
–	-0.4	N#Cc1cnn2c(Nc3ccc4c(c3)CCC(=O)N4)cc(N3CCC[C@H]3CC(=O)O)nc12	–
–	2.3	N#Cc1cnn2c(Nc3ccc4c(c3)CCC(=O)N4)cc(N3CCC[C@H]3CO)nc12	–
5210	3.7	O=C1C[C@@H](Cc2ccc(Cl)c(Cl)c2)NC(=O)CN2C(=O)[C@H](CCc3ccccc32)NC(=O)C[C@H](Cc2ccc(Cl)cc2)NCCCN1	–
155	4.3	CN1CCCN[C@@H](Cc2ccc(Cl)cc2)CC(=O)N[C@H]2CCc3ccccc3N(CC(=O)N[C@H](Cc3ccc(Cl)c(Cl)c3)CC1=O)C2=O	–
4960	–	CC1CCN[C@@H](Cc2ccc(Cl)cc2)CC(=O)N[C@H]2CCc3ccccc3N(CC(=O)N[C@H](Cc3ccc(Cl)c(Cl)c3)CC(=O)N1C)C2=O (stereo in doubt; 11)	–
–	3.6	CN1CCCCCOc2cc(cc3c2N(C)C(=O)CC3)Nc2cc1nc1c(C#N)cnn21	IC50 [4]: 190 nM
–	4.1	CN1CCCN[C@@H](Cc2ccc(S(C)(=O)=O)cc2)CC(=O)N[C@H]2CCc3ccccc3N(CC(=O)N[C@H](Cc3ccc(Cl)c(CCc4ccccc4)c3)CC1=O)C2=O	T1/2 [5]: 0.3 min
1990	3.8	CNC(=O)C[C@@H](Cc1ccc(Cl)c(Cl)c1)NC(=O)CN1C(=O)[C@@H](NC(=O)C[C@@H](N)Cc2ccc(Cl)cc2)CCc2ccccc21	–
–	4.2	Cc1cc(CSCc2nn(C)c(C)c2-c2cccc3c(CCCOc4cccc5ccccc45)c(C(=O)O)[nH]c23)nn1C	–
739	–	C[C@@H]1CCN(C)C(=O)C[C@@H](Cc2ccc(Cl)c(Cl)c2)NC(=O)CN2C(=O)[C@H](CCc3ccccc32)NC(=O)C[C@H](Cc2ccc(Cl)cc2)N1	–
–	2.2	N#Cc1cnn2c3cc(nc12)N1C[C@H](C[C@H]1CO)OC/C=C/COc1cc(cc2c1NC(=O)CC2)N3	T1/2 [6]: 2 min
48	–	C[C@H]1CCN(C)C(=O)C[C@@H](Cc2ccc(Cl)c(Cl)c2)NC(=O)CN2C(=O)[C@H](CCc3ccccc32)NC(=O)C[C@H](Cc2ccc(Cl)cc2)N1	–
